Key:
[1] = target: Platelet-derived growth factor receptor alpha (Homo sapiens) (UniProt P16234); experiment: Competitive binding affinity to PDGFRA (unknown origin) at 10 uM in presence of ATP relative to control
Outline: (§1)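 In vitro ATP-site competition binding assay across a diverse panel of 128 kinases, with compound tested at a single concentration. Kinase selectivity scores (S15) were calculated from the panel profiles.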

[2] = target: T1, Dual specificity protein kinase TTK (Homo sapiens) (UniProt P33981); experiment: Competitive binding affinity to TTK (unknown origin) at 10 uM in presence of ATP relative to control
T1 sequence (whole entry): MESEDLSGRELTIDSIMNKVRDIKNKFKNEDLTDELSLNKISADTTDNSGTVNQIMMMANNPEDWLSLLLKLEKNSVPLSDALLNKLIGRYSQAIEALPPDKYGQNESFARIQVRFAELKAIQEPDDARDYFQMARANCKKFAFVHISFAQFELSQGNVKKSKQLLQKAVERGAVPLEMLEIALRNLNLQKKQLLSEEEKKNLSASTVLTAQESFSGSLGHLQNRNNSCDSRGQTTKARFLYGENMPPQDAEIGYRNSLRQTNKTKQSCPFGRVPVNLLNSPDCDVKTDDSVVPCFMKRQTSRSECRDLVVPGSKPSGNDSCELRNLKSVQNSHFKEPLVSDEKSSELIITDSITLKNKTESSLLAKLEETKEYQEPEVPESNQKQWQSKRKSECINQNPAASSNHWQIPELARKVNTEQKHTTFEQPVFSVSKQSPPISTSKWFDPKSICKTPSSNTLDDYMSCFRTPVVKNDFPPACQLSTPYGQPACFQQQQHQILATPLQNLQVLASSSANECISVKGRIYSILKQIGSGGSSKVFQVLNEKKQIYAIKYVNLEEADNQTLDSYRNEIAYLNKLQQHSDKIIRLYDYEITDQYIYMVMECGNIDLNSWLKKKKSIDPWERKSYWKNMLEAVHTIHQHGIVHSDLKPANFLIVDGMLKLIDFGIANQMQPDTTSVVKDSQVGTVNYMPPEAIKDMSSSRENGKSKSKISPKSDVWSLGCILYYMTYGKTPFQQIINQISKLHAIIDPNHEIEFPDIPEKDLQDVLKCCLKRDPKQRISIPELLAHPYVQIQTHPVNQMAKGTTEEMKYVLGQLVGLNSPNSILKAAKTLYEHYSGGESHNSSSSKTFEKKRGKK
Outline: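 In vitro ATP-site competition binding assay across a diverse panel of 128 kinases, with each compound tested at a single concentration. Kinase binding is expressed relative to control.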

[3] = target: T2, Cyclin-G-associated kinase (Homo sapiens) (UniProt O14976); experiment: Competitive binding affinity to GAK (unknown origin) at 10 uM in presence of ATP relative to control
T2 sequence (whole entry): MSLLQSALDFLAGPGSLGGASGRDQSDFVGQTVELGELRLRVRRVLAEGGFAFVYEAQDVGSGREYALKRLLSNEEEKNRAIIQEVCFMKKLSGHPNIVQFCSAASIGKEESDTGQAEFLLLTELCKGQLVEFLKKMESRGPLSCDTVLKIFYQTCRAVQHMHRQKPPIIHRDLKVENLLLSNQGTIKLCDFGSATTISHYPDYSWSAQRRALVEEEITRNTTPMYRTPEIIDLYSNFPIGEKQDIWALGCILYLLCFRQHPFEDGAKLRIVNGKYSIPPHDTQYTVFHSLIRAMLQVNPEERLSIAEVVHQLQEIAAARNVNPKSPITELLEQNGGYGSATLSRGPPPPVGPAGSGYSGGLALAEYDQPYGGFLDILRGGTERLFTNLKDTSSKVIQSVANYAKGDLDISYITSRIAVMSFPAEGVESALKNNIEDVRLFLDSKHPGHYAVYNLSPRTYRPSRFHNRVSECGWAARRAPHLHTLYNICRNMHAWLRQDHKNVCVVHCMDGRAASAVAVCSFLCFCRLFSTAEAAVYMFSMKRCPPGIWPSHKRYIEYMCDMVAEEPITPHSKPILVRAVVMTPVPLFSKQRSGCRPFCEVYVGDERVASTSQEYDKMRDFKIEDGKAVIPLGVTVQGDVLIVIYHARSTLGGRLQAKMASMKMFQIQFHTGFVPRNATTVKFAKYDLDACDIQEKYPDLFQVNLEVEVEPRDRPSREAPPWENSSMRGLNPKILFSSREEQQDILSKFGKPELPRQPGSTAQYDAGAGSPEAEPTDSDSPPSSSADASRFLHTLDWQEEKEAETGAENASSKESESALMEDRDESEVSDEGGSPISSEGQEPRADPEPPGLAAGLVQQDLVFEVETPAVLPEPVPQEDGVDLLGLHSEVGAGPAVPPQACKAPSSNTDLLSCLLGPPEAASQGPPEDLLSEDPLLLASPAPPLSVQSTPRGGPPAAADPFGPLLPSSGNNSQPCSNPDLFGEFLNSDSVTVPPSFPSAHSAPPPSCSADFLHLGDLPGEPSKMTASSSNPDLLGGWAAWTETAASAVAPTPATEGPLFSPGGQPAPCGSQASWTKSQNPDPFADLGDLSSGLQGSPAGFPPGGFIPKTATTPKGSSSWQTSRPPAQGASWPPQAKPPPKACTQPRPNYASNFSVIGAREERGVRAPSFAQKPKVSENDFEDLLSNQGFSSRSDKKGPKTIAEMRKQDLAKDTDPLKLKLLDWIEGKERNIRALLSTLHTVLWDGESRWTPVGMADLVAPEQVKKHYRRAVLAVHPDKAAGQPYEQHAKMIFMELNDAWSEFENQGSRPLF
Outline: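 In vitro ATP-site competition binding assay, part of profiling against a diverse panel of 128 kinases. Each compound was tested at a single concentration of 10 µM. Kinome selectivity was summarized as S15 selectivity scores.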

[4] = target: T3, Membrane-associated tyrosine- and threonine-specific cdc2-inhibitory kinase (Homo sapiens) (UniProt Q99640); experiment: Competitive binding affinity to PKMYT1 (unknown origin) at 10 uM in presence of ATP relative to control; outline: as §1
T3 sequence (whole entry): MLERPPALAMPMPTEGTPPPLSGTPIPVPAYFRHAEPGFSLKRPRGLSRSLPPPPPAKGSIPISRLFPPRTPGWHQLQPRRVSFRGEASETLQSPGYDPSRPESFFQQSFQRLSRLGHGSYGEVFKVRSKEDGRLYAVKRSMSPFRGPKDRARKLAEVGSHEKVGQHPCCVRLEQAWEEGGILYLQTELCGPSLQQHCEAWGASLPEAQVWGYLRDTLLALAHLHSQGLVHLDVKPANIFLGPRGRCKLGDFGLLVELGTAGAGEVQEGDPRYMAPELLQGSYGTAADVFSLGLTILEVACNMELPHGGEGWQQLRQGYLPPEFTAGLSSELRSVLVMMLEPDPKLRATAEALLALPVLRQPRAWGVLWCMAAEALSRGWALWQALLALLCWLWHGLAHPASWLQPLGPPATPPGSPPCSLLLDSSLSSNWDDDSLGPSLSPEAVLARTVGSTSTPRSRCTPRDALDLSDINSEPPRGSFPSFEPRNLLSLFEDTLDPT

Chain of Platelet-derived growth factor receptor alpha (Homo sapiens) (P16234 whole entry): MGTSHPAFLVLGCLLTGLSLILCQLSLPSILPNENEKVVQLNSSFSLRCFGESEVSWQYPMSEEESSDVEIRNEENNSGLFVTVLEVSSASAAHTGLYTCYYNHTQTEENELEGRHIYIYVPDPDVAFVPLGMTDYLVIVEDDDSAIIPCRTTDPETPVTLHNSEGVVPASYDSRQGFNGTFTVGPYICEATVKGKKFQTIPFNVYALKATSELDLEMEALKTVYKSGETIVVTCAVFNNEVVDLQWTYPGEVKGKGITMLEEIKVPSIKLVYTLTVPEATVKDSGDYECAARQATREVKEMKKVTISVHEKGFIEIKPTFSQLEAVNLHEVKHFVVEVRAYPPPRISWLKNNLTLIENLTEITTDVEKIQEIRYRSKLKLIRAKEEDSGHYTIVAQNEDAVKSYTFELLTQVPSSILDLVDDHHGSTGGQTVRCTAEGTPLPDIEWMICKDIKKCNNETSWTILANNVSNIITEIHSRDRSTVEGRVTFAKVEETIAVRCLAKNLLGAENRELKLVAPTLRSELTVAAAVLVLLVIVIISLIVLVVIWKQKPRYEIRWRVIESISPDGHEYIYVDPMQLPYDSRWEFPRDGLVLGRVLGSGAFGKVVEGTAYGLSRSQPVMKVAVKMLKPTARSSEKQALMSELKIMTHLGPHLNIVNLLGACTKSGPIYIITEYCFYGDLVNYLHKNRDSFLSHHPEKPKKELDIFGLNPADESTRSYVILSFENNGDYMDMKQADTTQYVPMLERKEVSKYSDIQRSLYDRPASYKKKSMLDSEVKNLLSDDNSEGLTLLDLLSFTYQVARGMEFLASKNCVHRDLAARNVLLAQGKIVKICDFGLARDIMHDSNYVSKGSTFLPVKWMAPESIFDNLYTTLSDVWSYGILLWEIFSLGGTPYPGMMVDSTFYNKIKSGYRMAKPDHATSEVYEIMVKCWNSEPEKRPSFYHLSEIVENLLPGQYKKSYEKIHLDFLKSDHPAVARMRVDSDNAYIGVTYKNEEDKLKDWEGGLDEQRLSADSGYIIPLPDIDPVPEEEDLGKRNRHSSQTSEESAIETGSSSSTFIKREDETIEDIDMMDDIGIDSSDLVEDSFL

inhibition [1] [%] | inhibition [2] [%] | inhibition [3] [%] | inhibition [4] [%] | Compound
72 | 100 | 100 | < 50 | O[C@H]1CC[C@H](Nc2nccc(-n3ncc4ccccc43)n2)CC1
< 50 | 84 | 91 | < 50 | O[C@H]1CC[C@H](Nc2nccc(-n3ccc4ccccc43)n2)CC1
 | > 85 |  |  | CS(=O)(=O)CCCOc1cccc2c1ccn2-c1ccnc(N[C@H]2CC[C@H](C(=O)N3CCC(O)CC3)CC2)n1
< 50 | 96 | 91 | < 50 | N[C@H]1CC[C@H](Nc2nccc(-n3nnc4ccccc43)n2)CC1
< 50 | 98 | 100 | < 50 | O=C([C@H]1CC[C@H](Nc2nccc(-n3nnc4ccccc43)n2)CC1)N1CCOCC1
98 | 100 | 100 | 89 | O[C@H]1CC[C@H](Nc2nccc(-c3n[nH]c4ccccc34)n2)CC1
< 50 | 99 | 100 | < 50 | O[C@H]1CC[C@H](Nc2nccc(-n3nnc4ccccc43)n2)CC1
